Drawing on ChEMBL document CHEMBL4190207, “Lignans from the Roots of Taxus wallichiana and Their α-Glucosidase Inhibitory Activities” (J Nat Prod, 2017), this text covers IC50 for eleven compounds.

The assay in a line: Inhibition of Saccharomyces cerevisiae alpha-glucosidase using p-nitrophenyl-alpha-D-glucopyranoside as substrate after 30 mins. A digest of the protocol: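 Reaction started by adding 3 mM p-nitrophenyl-α-D-glucopyranoside and 0.2 U/mL α-glucosidase (both stock concentrations) in 0.01 M phosphate buffer, pH 7.0, to the sample solution. Incubated at 37 °C for 30 min, then stopped with 0.1 M Na2CO3. Activity read as absorbance at 401 nm. IC50 is the concentration giving 50% inhibition of enzyme activity. Acarbose was the positive control.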
One may read the IC50 as the point on the concentration scale where inhibition reaches its midpoint. High values mean weaker potency, low ones greater potency. In the case of `COc1cc([C@H]2c3cc(O)c(OC)cc3C[C@H]3[C@H](OC)OC[C@H]23)ccc1O`, the half-inhibitory concentration (IC50) is 35.3 µM.

For `COc1cc(C[C@H]2COC(=O)[C@@H]2Cc2ccc(O)c(OC)c2)ccc1O` [MATAIRESINOL], the midpoint of inhibition, the IC50, lay at 175 µM. With `COc1cc([C@H]2c3cc(O)c(OC)cc3C[C@H]3[C@@H](OC)OC[C@H]23)ccc1O`, the IC50 was 38.8 µM. The compound `COc1cc([C@H]2OC[C@@H]([C@@H](OC)c3ccc(O)c(OC)c3)[C@H]2CO)ccc1O` (relative stereo) registered an IC50 of 42.9 µM. Compound `COc1cc(C[C@H]2[C@@H](OC)OC[C@@H]2[C@H](OC)c2ccc(O)c(OC)c2)ccc1O` yielded a 50% inhibitory concentration (IC50) of 133 µM. Next, `COc1cc2c(cc1O)C1c3cc(OC)c(O)cc3C(=O)C(C2)C1CO` (stereo unspecified): 52.2 µM. `COc1cc([C@H]2c3cc(O)c(OC)cc3C[C@H]3C(=O)OC[C@H]23)ccc1O` [ALPHA-CONIDENDRIN]: the IC50 is 194 µM. As to `COc1cc([C@@H](OC)[C@@H]2CO[C@H](c3ccc(O)c(OC)c3)[C@@H]2CO)ccc1O` (relative stereo), half-maximal inhibition (IC50) required 170 µM. Next, `C[C@H]1O[C@H](O[C@H]2[C@H](O)[C@@H](O)[C@@H](O[C@H]3[C@H](O)[C@@H](O)C(O)O[C@@H]3CO)O[C@@H]2CO)[C@H](O)[C@@H](O)[C@@H]1N[C@H]1C=C(CO)[C@@H](O)[C@H](O)[C@H]1O` (stereo partly specified) [ACARBOSE]: 215 µM; `COc1cc2c(cc1O)C1c3cc(O)c(O)cc3C(=O)C(C2)C1CO` (stereo unspecified): 135 µM; `COc1cc(C[C@H]2C(=O)OC[C@@H]2C(=O)c2ccc(O)c(OC)c2)ccc1O`: 79.1 µM.
